Results as given in ChEMBL document CHEMBL3877264, “Quinolidene-rhodanine conjugates: Facile synthesis and biological evaluation” (Eur J Med Chem, 2017).
In brackets after ≈: the same amount, converted by molar mass.

Assays:
[1] = test system: Pseudomonas fluorescens; assay: Growth inhibition of Pseudomonas fluorescens NCIM 2036 at 10 ug/ml measured after 8 hrs relative to control; format: functional; conditions: NCIM 2036, 8 h, read-out: GI
Summary of the method: (§1)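 Bacteria grown in LB at 37 °C and 180 rpm to OD 1. Compounds added to wells, then 0.1% inoculum of 1 OD culture (620 nm). Growth read as OD at 620 nm after 8 h for gram-negative and after 12 h for gram-positive strains.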

[2] = test system: Escherichia coli; assay: Growth inhibition of Escherichia coli NCIM 2688 at 10 ug/ml measured after 8 hrs relative to control; format: functional; conditions: NCIM 2688, 8 h, read-out: GI; summary of the method: as §1
[3] = test system: Mycobacterium tuberculosis; assay: Growth inhibition of Mycobacterium tuberculosis H37Ra ATCC 25177 at active stage at 100 ug/ml measured after 8 days by XTT dye based two fold dilution method relative to control; format: functional; conditions: H37Ra ATCC 25177, 192 h, read-out: GI
Summary of the method: (§2)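 MTB H37Ra was grown in Dubos medium, then exposed in Mycobacterium pheli minimal medium (pH 6.6) to compounds dissolved in DMSO. The assay ended on day 8 (active) or day 12 (dormant). Viable cells were measured by XTT reduction menadione assay at 470 nm, blank-corrected, relative to vehicle control. Triplicates were expressed as mean ± SD. MIC came from dose-response curves.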

[4] = test system: Mycobacterium tuberculosis; assay: Growth inhibition of Mycobacterium bovis BCG ATCC 35743 at active stage at 0.78 ug/ml measured after 8 days by nitrate reductase dye based two fold dilution method relative to control; format: functional; conditions: BCG str. ATCC 35743, 192 h, read-out: GI
Summary of the method: (§3)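 M. bovis BCG was grown in Dubos medium and assayed in Mycobacterium pheli minimal medium (pH 6.6), with compounds from DMSO stocks. Incubation lasted 8 days for active and 12 days for dormant cultures. Viability was read by nitrate reductase at 540 nm against cell-free blanks, with vehicle set as 100% growth. Primary screen was at 30, 10 and 3 µg/ml, in triplicate, mean ± SD. MIC was taken from dose-response curves.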

[5] = test system: Bacillus subtilis; assay: Growth inhibition of Bacillus subtilis NCIM 2079 at 30 ug/ml measured after 12 hrs relative to control; format: functional; conditions: NCIM 2079, 12 h, read-out: GI; summary of the method: as §1
[6] = test system: Mycobacterium tuberculosis; assay: Growth inhibition of Mycobacterium bovis BCG ATCC 35743 at dormant stage at 12.5 ug/ml measured after 12 days by nitrate reductase dye based two fold dilution method relative to control; format: functional; conditions: BCG str. ATCC 35743, 288 h, read-out: GI
[7] = Selectivity index, ratio of GI50 for […]-differentiated human THP1 cells to MIC for Mycobacterium tuberculosis H37Ra ATCC 25177 at dormant stage; format: toxicity, cell-based, THP-1; conditions: read-out: Selectivity Index
Summary of the method: (§4)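 SI is the cell-line GI50 divided by the dormant-stage mycobacterial MIC. […] THP-1 macrophages were PMA-differentiated for 24 h.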

[8] = test system: Mycobacterium tuberculosis; assay: Growth inhibition of Mycobacterium bovis BCG ATCC 35743 at dormant stage at 25 ug/ml measured after 12 days by nitrate reductase dye based two fold dilution method relative to control; format: functional; conditions: BCG str. ATCC 35743, 288 h, read-out: GI; summary of the method: as §3
[9] = Antifungal activity against Cryptococcus neoformans NCIM 576 by standard agar method; format: functional
Summary of the method: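 MICs determined by standard agar method; DMSO as solvent control.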

[10] = test system: Mycobacterium tuberculosis; assay: Growth inhibition of Mycobacterium bovis BCG ATCC 35743 at active stage at 100 ug/ml measured after 8 days by nitrate reductase dye based two fold dilution method relative to control; format: functional; conditions: BCG str. ATCC 35743, 192 h, read-out: GI
[11] = test system: Mycobacterium tuberculosis; assay: Growth inhibition of Mycobacterium bovis BCG ATCC 35743 at dormant stage measured after 12 days by nitrate reductase dye based two fold dilution method; format: functional; conditions: BCG str. ATCC 35743, 288 h; summary of the method: as §3
[12] = test system: Mycobacterium tuberculosis; assay: Growth inhibition of Mycobacterium tuberculosis H37Ra ATCC 25177 at active stage at 12.5 ug/ml measured after 8 days by XTT dye based two fold dilution method relative to control; format: functional; conditions: H37Ra ATCC 25177, 192 h, read-out: GI
[13] = Cytotoxicity against primary HUVEC measured after 48 hrs by MTT assay; format: toxicity, cell-based; conditions: human
[14] = test system: Mycobacterium tuberculosis; assay: Growth inhibition of Mycobacterium tuberculosis H37Ra ATCC 25177 at dormant stage at 50 ug/ml measured after 12 days by XTT dye based two fold dilution method relative to control; format: functional; conditions: H37Ra ATCC 25177, 288 h, read-out: GI; summary of the method: as §2
[15] = Selectivity index, ratio of GI50 for human THP1 cells to MIC for Mycobacterium tuberculosis H37Ra ATCC 25177 at dormant stage; format: toxicity, cell-based, THP-1; conditions: read-out: Selectivity Index; summary of the method: as §4
[16] = Cytotoxicity against human HeLa cells at 100 ug/ml assessed as growth inhibition measured after 48 hrs by MTT assay relative to control; format: toxicity, cell-based; conditions: read-out: GI
[17] = Selectivity index, ratio of GI50 for human HeLa cells to MIC for Mycobacterium tuberculosis H37Ra ATCC 25177 at dormant stage; format: toxicity, cell-based; conditions: read-out: Selectivity Index; summary of the method: as §4
[18] = Selectivity index, ratio of GI50 for human PANC1 cells to MIC for Mycobacterium tuberculosis H37Ra ATCC 25177 at dormant stage; format: toxicity, cell-based, PANC-1; conditions: read-out: Selectivity Index; summary of the method: as §4
[19] = test system: Bacillus subtilis; assay: Growth inhibition of Bacillus subtilis NCIM 2079 at 3 ug/ml measured after 12 hrs relative to control; format: functional; conditions: NCIM 2079, 12 h, read-out: GI; summary of the method: as §1
[20] = test system: Mycobacterium tuberculosis; assay: Growth inhibition of Mycobacterium bovis BCG ATCC 35743 at dormant stage at 10 ug/ml measured after 12 days by nitrate reductase dye based two fold dilution method relative to control; format: functional; conditions: BCG str. ATCC 35743, 288 h, read-out: GI; summary of the method: as §3
[21] = test system: Escherichia coli; assay: Growth inhibition of Escherichia coli NCIM 2688 at 3 ug/ml measured after 8 hrs relative to control; format: functional; conditions: NCIM 2688, 8 h, read-out: GI; summary of the method: as §1

SMILES	inhibition of growth at 10 µg/mL [1]	inhibition of growth at 10 µg/mL [2]	inhibition of growth at 100 µg/mL [3]	inhibition of growth at 0.78 µg/mL [4]	inhibition of growth at 30 µg/mL [5]	inhibition of growth at 12.5 µg/mL [6]	selectivity ratio [7]	inhibition of growth at 25 µg/mL [8]	MIC [9]	inhibition of growth at 100 µg/mL [10]	IC50 [11]	IC90 [11]	inhibition of growth at 12.5 µg/mL [12]	GI50 at 48 h [13]	inhibition of growth at 50 µg/mL [14]	selectivity ratio [15]	inhibition at 48 h, 100 ug/ml [16]	inhibition of growth at 3 µg/mL [19]	inhibition of growth at 10 µg/mL [20]	inhibition of growth at 3 µg/mL [21]	further results
O=C1NC(=S)S/C1=C\c1cc2cc(F)ccc2nc1Cl	54.6%	27.5%	101%	-54.6%	-3.29%	100%	5.6	100%	25 µg/mL (≈ 77 µM)	97.7%	3.9 µg/mL (≈ 12 µM)	5.2 µg/mL (≈ 16 µM)	99.9%	> 100 µg/mL	110%	5.6	20%	-6.11%	16.9%	18.9%	selectivity ratio [17]: 5.6; selectivity ratio [18]: 5.6
COc1ccc2cc(/C=C3\SC(=S)NC3=O)c(Cl)nc2c1	43.5%	39.4%	96.4%	-60.1%	8.36%	98.8%		99.8%	50 µg/mL (≈ 148 µM)	98.9%			83.1%	> 100 µg/mL	104%		30.1%	-4.12%	27.9%	26.4%	
Cc1cccc2cc(/C=C3\SC(=S)N(CC(=O)O)C3=O)c(Cl)nc12	21.3%	3.38%	98.5%		-24.5%		5		150 µg/mL (≈ 396 µM)		> 30 µg/mL	> 30 µg/mL	22%	> 100 µg/mL	102%	5	3.1%	-3.67%	31.6%	8.28%	selectivity ratio [17]: 5; selectivity ratio [18]: 5
CCOc1ccc2nc(Cl)c(/C=C3\SC(=S)NC3=O)cc2c1	41%	77.2%	111%	-51.8%	98.5%	101%	28.6	100%	50 µg/mL (≈ 143 µM)	96.8%	1.1 µg/mL (≈ 3.14 µM)	1.9 µg/mL (≈ 5.42 µM)	101%	> 100 µg/mL	93%	28.6	30.2%	-34%	93.5%	64.7%	selectivity ratio [17]: 28.6; selectivity ratio [18]: 28.6
O=C1NC(=S)S/C1=C\c1cc2cc(Cl)ccc2nc1Cl	101%	109%	92.7%	7.4%	101%	100%	15.6	100%	100 µg/mL (≈ 293 µM)	98.4%	1.3 µg/mL (≈ 3.81 µM)	2.2 µg/mL (≈ 6.45 µM)	99.3%	> 100 µg/mL	86.4%	15.6	45.5%	62.8%	99.6%	106%	selectivity ratio [17]: 15.6; selectivity ratio [18]: 15.6
COc1ccc2nc(Cl)c(/C=C3\SC(=S)NC3=O)cc2c1	81.8%	-36.1%	90.3%	-67.9%	21.2%	93.8%	20.8	81.6%	100 µg/mL (≈ 297 µM)	86.3%	2.9 µg/mL (≈ 8.61 µM)	6.8 µg/mL (≈ 20.2 µM)	85.2%	> 100 µg/mL	90.5%	20.8	31.3%	1.79%	-14%	3.11%	selectivity ratio [17]: 20.8; selectivity ratio [18]: 20.8
Cc1cccc2cc(/C=C3\SC(=S)NC3=O)c(Cl)nc12	22.9%	27.5%	113%	-28.7%	6.66%	95.4%	7.8	101%	100 µg/mL (≈ 312 µM)	93.2%	5.1 µg/mL (≈ 15.9 µM)	9.5 µg/mL (≈ 29.6 µM)	76.3%	> 100 µg/mL	99.8%	7.8	32.1%	3.54%	-5.12%	26.2%	selectivity ratio [17]: 7.8; selectivity ratio [18]: 7.8
O=C(O)CN1C(=O)/C(=C/c2cc3cc(F)ccc3nc2Cl)SC1=S	1.08%	-8.65%	100%		-5.15%	99.8%		99.8%	25 µg/mL (≈ 65.3 µM)		> 30 µg/mL	> 30 µg/mL	-3.91%	> 100 µg/mL	83.2%		9.01%	-1.39%	43.1%	-2.27%	
